ADAM10 inh: human ADAM10 inhibitors, primary screen, biochemical, QFRET, HTS. Disintegrin and metalloproteinase domain-containing protein 10 (Homo sapiens), O14672. recombinant ADAM10, EDANS/DABCYL FRET peptide cleavage, 3 h. inhibition, % at 7 µM. 370,000 compounds, 0.62% hits;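 active = inhibition above a per-campaign cutoff equal to the mean of compounds falling between control-based bounds plus 3 SD, cut at about 20% in these data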
aDG glyco act: activators of alpha-DG glycosylation, primary screen, uHTS, Pro5-aDG cells, AlphaScreen | alpha-DG glycosylation AlphaScreen (IIH6); 0% Pro5, 100% B10-LARGE cell signal | activation, % at 10 µM | 360,000 compounds, 0.22% hits | AID 624168, 2012;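 active = activation of at least 8% versus controls, or a plate z-score of at least 8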;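 also: Pro5 are CHO cells carrying HIG-tagged alpha-DG that lacks glycosylation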
V-ATPase pHluor: regulators of yeast V-ATPase proton pumping, primary screen, pHLuorin cytosolic pH fluorescence; S. cerevisiae; response, % at 10 µM; 350,000 compounds, 0.37% hits; in the data active = response mostly above about 7.3%, no sharp cut-off; inactive = mostly below about 5.4%; also: actives read high
ADAM17 inh: ADAM17 inhibitors, primary screen, biochemical, QFRET. Disintegrin and metalloproteinase domain-containing protein 17 (Homo sapiens), P78536. recombinant ADAM17, EDANS/DABCYL FRET peptide cleavage. inhibition, % at 6.95 µM. 370,000 compounds, 0.83% hits. AID 720648, 2013;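 active = inhibition above the mean of compounds lying between control limits plus 3 SD, set per campaign, cut at about 8.5% in these data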
Target sequence (P78536 215-824 limits assumed): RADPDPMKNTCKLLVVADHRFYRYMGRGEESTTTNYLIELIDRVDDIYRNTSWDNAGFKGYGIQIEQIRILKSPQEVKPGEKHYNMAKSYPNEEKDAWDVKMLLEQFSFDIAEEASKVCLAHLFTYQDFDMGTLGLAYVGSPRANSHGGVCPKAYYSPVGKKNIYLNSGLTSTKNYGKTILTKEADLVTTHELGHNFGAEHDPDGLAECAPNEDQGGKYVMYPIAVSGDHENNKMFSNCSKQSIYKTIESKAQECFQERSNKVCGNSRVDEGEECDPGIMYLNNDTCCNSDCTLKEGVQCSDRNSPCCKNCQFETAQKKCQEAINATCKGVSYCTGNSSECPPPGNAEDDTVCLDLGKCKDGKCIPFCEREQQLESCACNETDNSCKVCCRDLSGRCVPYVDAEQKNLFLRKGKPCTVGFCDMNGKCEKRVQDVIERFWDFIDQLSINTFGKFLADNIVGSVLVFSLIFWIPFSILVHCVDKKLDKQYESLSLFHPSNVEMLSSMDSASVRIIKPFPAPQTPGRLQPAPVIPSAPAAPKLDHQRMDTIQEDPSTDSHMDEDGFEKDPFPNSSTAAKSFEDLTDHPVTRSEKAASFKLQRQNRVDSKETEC
Lipid droplet: inhibitors of hepatocyte lipid droplet formation, primary screen, imaging, high-throughput imaging, BODIPY stain; 240,000 compounds, 0.4% hits; AML12 mouse hepatocytes, oleate lipid droplets; inhibition, % at 6.5 µM;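 active = lipid droplet intensity inhibited by at least 50%, with more than 500 cells counted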
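System: AML12 hepatocytes (mouse). Probe or stimulus: oleic acid at 100 µM to induce lipid droplet formation. Times: overnight treatment with compound plus oleate. Detection: Image-based BODIPY and DAPI two-channel analysis. Evaluation: percent inhibition of filter-corrected integrated lipid droplet intensity per well.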
MPTP block: mitochondrial permeability transition pore inhibitors, primary screen, biochemical, isolated mouse mitochondria, absorbance. Ca2+ swelling absorbance, 30 min. inhibition, % at 10 µM. 360,000 compounds, 1.4% hits;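 active = inhibition of 50% or more, scaled per plate between neutral and stimulator controls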
MPTP counter: fluorescence retest of MPTP screen hits in isolated mitochondria, single concentration. shares compounds with MPTP block. membrane potential, Rhodamine 123 fluorescence. inhibition, % at 10 µM. 5,000 compounds, 78% hits; in the data active = inhibition above about 22%
MPTP swell DR: mitochondrial permeability transition pore inhibitors, dose response, biochemical, absorbance, uHTS hits; isolated mitochondria swelling; shares compounds with MPTP block; IC50, µM; 780 compounds, 58% hits; AID 651561, 2012; in the data active = IC50 below about 20 µM
MPTP counter DR: fluorescent counter-screen in isolated mitochondria, dose response, counter-screen for MPTP inhibitor project, biochemical, fluorescence, uHTS hits. IC50, µM. 780 compounds, 49% hits. AID 651564, 2012. shares compounds with MPTP block. isolated mitochondria counterscreen, fluorescence read-out; in the data active = IC50 below about 80 µM
A number is an active result; 0 = inactive; - = no result given. Most compounds without a hit are left out; they make up all but 3.1% or so of the library.

SMILES | ADAM10 inh | aDG glyco act | V-ATPase pHluor | ADAM17 inh | Lipid droplet | MPTP block | MPTP counter | others
Cc1cc(C)cc(N(CC(=O)NC2CCC(C)CC2)S(=O)(=O)c2ccc(Cl)s2)c1 (stereo unspecified) | 0 | - | - | 0 | - | - | -
CCC(=O)N[C@@H]1C[C@@H]2O[C@@H](CO)CC[C@@H]2O[C@@H]1CCc1ccc(-c2cccc(OC)c2)cc1 | 0 | - | - | 0 | - | - | -
CCCC1CCC2(CC1)CCC2OC(=O)Nc1ccccc1C (stereo unspecified) | 0 | - | - | 0 | - | - | -
O=C(C1CC1)N1CCc2cc(S(=O)(=O)NCCC3=CCCCC3)ccc21 | 0 | 0 | 0 | 0 | - | 62 | 46
CCCCNC(=O)C[C@@H]1C(=O)N2CCCC3=C2[C@@]1(C(=O)OC)CCCC3 | 0 | - | - | 0 | - | - | -
O=C(CSc1nnc2n1CCCN2C(=S)Nc1ccc(Cl)cc1)c1ccccc1 | 0 | 0 | 0 | 0 | 0 | 84 | 89
Oc1ccc2ccccc2c1N=Nc1ccccn1 | 0 | 0 | 0 | 0 | 0 | 0 | -
NC1=NC[C@H](c2ccccc2)N1CCCCC1CCCCC1 | 0 | 0 | 0 | 0 | 0 | 81 | 37
CNC(=O)C[C@H]1CC[C@H]2[C@@H](COc3ccc(NC(=O)Nc4ccccc4)cc3C(=O)N2C)O1 | 0 | - | - | 0 | - | - | -
Cc1cc(OC(F)F)ccc1NC(=O)Nc1ccc([N+](=O)[O-])cc1 | 0 | 0 | 0 | 0 | 0 | 99 | 86
O=C(Nc1ccc(Cl)cc1)N1CCC(c2ccccc2)C1 (stereo unspecified) | 0 | 0 | 0 | 0 | 0 | 86.1 | 91.4
COc1cc(C)c(NC(=S)Nc2ccc(Cl)c(Cl)c2)cc1OC | 0 | 0 | 0 | 0 | 0 | 100 | 82
COc1ccc(Cc2nnc(NC(=O)Nc3cccc(OC)c3)s2)cc1 | 0 | 0 | 0 | 0 | 0 | 0 | -
O=C(c1ccc(F)cc1Cl)N(Cc1ccccn1)CC1CCCO1 (stereo unspecified) | 0 | - | - | 0 | - | - | -
O=S(=O)(c1ccc(F)c(F)c1F)N1CCN(c2ncnc3sccc23)CC1 | 0 | 0 | 0 | 0 | - | 68 | 87
CCOC(=O)C1(Cc2ccccc2)CCN(Cc2cnn(-c3ccccc3)c2)CC1 | 0 | 0 | 0 | 0 | 0 | 62 | 0 | MPTP swell DR=15;MPTP counter DR=33
O=C(OCC#CCSc1nnc(-c2ccc3ccccc3c2)o1)c1cccs1 | 0 | - | - | 0 | - | - | -
CCCCCCCCNC(C)C(O)c1ccc(SC(C)C)cc1 (stereo unspecified) | 0 | 0 | 0 | 0 | 0 | 86 | 0
COC(=O)[C@H]1C[C@@]2(N3CCCC3)c3ccccc3N(C(=O)OC(C)(C)C)[C@H]2N1C(=O)OC(C)(C)C | 0 | - | - | 0 | - | - | -
COc1ccc(N(C(=O)C2COc3ccccc3O2)C(C(=O)NC2CCCCC2)c2ccccc2)cc1OC (stereo unspecified) | 0 | 0 | 0 | 0 | 0 | 0 | -
COc1ccc2[nH]c3c(N4CCc5ccccc5C4)ncnc3c2c1 | 0 | 0 | 0 | 0 | 0 | 81.1 | 69.6
CN1/C(=C\C(=O)Nc2ccc(Cl)cc2)C(C)(C)c2ccccc21 | 0 | 0 | 0 | 0 | 0 | 78.6 | 70.0
O=C(O)c1cc(-n2nnnc2SCc2ccc([N+](=O)[O-])cc2)ccc1Cl | 0 | 0 | 0 | 0 | 0 | 0 | -
N#C/C(=C\c1ccc(Sc2ccc(Cl)cc2)o1)c1nc2ccccc2[nH]1 | 0 | 0 | 0 | 0 | 0 | 106.1 | 69.3
Cc1ccc(NC(=O)Nc2nnc(CSCCOc3ccc(Cl)cc3)s2)cc1 | 0 | 0 | 0 | 0 | 0 | 60 | 0 | MPTP swell DR=0;MPTP counter DR=<2.5
SMILES | ADAM10 inh | aDG glyco act | V-ATPase pHluor | ADAM17 inh | Lipid droplet | MPTP block | MPTP counter | others
Cc1cc(C)c(S(=O)(=O)/N=C2\C=C(NS(=O)(=O)c3ccccc3)C(=O)c3ccccc32)c(C)c1 | 0 | 0 | 0 | 0 | 0 | 87.1 | 35.3
CC(=O)NC(NC(=S)Nc1ccccc1Br)C(Cl)(Cl)Cl (stereo unspecified) | 0 | 0 | 0 | 0 | 0 | 0 | -
CCOC(=O)N1CCN(C(=O)c2ccc3c(=O)n(-c4ccccc4F)c(=S)[nH]c3c2)CC1 | 0 | 0 | 0 | 0 | 0 | 0 | -
Cc1ccc(-n2[nH]c(C)c(/C=N/Nc3ccc([N+](=O)[O-])cc3[N+](=O)[O-])c2=O)cc1 | 0 | 0 | 0 | 0 | 0 | 112 | 69
C[C@H]1[C@@H](NC(=O)C2CCCCC2)CC[C@@]23CCCN2C(=O)CCC[C@@H]13 | 0 | - | - | 0 | - | - | -
COc1ccccc1Oc1ccc2c(c1)C(=O)N(c1cccc3ncccc13)C2=O | 0 | 0 | 0 | 0 | 0 | 96 | 112
Cc1nn(CC(=O)N2CCCC2)c(=O)c2nn(-c3ccccc3)c(C)c12 | 0 | 0 | 0 | 0 | 0 | 0 | -
CCCCCCc1cc2cc(C(=O)Nc3cccc(OC)c3)c(=O)oc2cc1O | 0 | 0 | 0 | 0 | 0 | 56 | 21
COc1ccc(Cl)c(-c2cc(C(=O)NCc3ccc(C(F)(F)F)cc3)[nH]n2)c1 | 0 | 0 | - | 0 | - | 0 | -
Cc1cc(C)cc(NC(=O)N2CCN(Cc3nc4ccccc4c(=O)[nH]3)CC2)c1 | 0 | - | - | 0 | - | - | -
CC(=O)c1cc(-c2cccc([N+](=O)[O-])c2)c(=O)n2c1CCC2 | 0 | - | - | 0 | - | - | -
Cc1nc(N)nc(N)c1/C=C/C(C)(C)c1ccc(Cl)cc1 | 0 | 0 | 0 | 0 | 0 | 97 | 91
CCOC(=O)c1ccc(NC(=O)Nc2ccc(OC)c(OC)c2)cc1 | 0 | 0 | 0 | 0 | 0 | 65 | 69
O=C(Nc1nnc(COc2ccccc2F)s1)Nc1ccccc1F | 0 | 0 | 0 | 0 | 0 | 0 | -
CCOc1cc(CNCc2ccccc2)ccc1OCc1ccc(Cl)cc1 | 0 | 0 | 0 | 0 | 0 | 68 | 73
COc1ccc(C(=O)OCC(=O)NC(C)CCc2ccccc2)cc1 (stereo unspecified) | 0 | 0 | 0 | 0 | 0 | 0 | -
CCCOc1ccccc1C(=O)N(Cc1ccco1)C1CCS(=O)(=O)C1 (stereo unspecified) | 0 | 0 | 0 | 0 | - | 0 | -
Cc1nc2ccc(F)cc2cc1C(=O)Nc1ccc(Cl)c(Cl)c1 | 0 | 0 | 0 | 0 | 0 | 93 | 82
COc1cccc(NC(=O)CSc2nnc(Cc3ccc(C)cc3)c(=O)n2N)c1 | 0 | 0 | 0 | 0 | - | 0 | -
